The subject of one data set is MDA-MB-453. The data set can be described thus: Induction of apoptosis in human MDA-MB-453 cells assessed as increase in caspase3/7 activity at 1-100 uM by fluorescence assay. The format is functional, cell-based.
The target in data set [1] is T1, Signal transducer and activator of transcription 3 (Homo sapiens, UniProt P40763). The data set can be described thus: Inhibition of STAT3 in human MDA-MB-468 cells assessed as reduction in cyclin D1 expression at 10 uM by Western blotting. The format is cell-based. Summed up: (§1)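 MDA-MB-468 breast cancer cells were treated with compound at a series of concentrations. Cell lysates were analysed by Western blotting for c-myc, cyclin D1 and survivin, with STAT3 Tyr705 phosphorylation probed alongside.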
T1 sequence (P40763 whole entry): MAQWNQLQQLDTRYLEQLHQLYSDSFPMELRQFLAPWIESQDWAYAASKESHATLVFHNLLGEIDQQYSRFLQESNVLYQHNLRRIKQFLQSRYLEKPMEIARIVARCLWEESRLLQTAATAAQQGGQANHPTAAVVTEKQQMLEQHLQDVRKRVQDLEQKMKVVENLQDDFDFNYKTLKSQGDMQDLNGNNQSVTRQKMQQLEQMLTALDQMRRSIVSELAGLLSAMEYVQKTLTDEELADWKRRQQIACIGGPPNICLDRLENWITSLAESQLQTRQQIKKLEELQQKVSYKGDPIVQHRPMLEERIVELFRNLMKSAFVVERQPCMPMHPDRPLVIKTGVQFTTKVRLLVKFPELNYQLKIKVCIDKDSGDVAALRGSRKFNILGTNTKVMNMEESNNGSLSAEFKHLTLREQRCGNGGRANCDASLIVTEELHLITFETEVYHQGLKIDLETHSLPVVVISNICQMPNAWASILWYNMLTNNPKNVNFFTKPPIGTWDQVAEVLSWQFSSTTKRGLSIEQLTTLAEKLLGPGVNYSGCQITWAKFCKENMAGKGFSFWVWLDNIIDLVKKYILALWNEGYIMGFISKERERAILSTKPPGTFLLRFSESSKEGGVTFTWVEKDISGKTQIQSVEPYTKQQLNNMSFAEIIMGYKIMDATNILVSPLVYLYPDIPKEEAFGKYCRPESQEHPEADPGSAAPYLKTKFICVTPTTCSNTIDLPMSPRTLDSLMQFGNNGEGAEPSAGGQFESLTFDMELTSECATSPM

Data set [2] deals with T1, Signal transducer and activator of transcription 3. The data set can be described thus: Inhibition of STAT3 transcriptional activity in human HeLa cells at 100 uM by luciferase reporter gene assay. Format: cell-based. Summed up: (§2)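 STAT3-dependent luciferase reporter gene assay in HeLa cells. Activity is reported as percent inhibition at a single 100 μM concentration, or as an IC50.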

For data set [3], the species on record is Mus musculus. The data set can be described thus: Toxicity in BALB/cA-v/v nude mouse assessed as mortality. The format is organism-based. The following applies: in vivo.
Another data set has as its system MDA-MB-468. The data set can be described thus: Induction of apoptosis in human MDA-MB-468 cells assessed as increase in caspase3/7 activity at 1-100 uM by fluorescence assay. The format is functional, cell-based.
Data set [4] is described as follows: Plasma concentration in CD1(ICR) mouse at 160 mg/kg, po after 8 hrs by LC-MS analysis. The format is ADME, organism-based. Further details: dose 160 mg/kg, route oral.
The target of data set [5] is T1, Signal transducer and activator of transcription 3. The data set can be described thus: Inhibition of STAT3 transcriptional activity in human HeLa cells by luciferase reporter gene assay. Format: cell-based. In outline: as §2
The target is the same in data set [6]. The data set can be described thus: Inhibition of STAT3 in human MDA-MB-468 cells assessed as reduction in survivin expression at 10 uM by Western blotting. The format is cell-based. In outline: as §1
For data set [7] the target is unchanged. The data set can be described thus: Inhibition of STAT3 in human MDA-MB-468 cells assessed as reduction in c-myc expression at 50 uM by Western blotting. The format is cell-based. Summed up: as §1
For data set [8], the target named is T2, Signal transducer and activator of transcription 5B (Homo sapiens) (UniProt P51692).
T2 sequence (whole entry): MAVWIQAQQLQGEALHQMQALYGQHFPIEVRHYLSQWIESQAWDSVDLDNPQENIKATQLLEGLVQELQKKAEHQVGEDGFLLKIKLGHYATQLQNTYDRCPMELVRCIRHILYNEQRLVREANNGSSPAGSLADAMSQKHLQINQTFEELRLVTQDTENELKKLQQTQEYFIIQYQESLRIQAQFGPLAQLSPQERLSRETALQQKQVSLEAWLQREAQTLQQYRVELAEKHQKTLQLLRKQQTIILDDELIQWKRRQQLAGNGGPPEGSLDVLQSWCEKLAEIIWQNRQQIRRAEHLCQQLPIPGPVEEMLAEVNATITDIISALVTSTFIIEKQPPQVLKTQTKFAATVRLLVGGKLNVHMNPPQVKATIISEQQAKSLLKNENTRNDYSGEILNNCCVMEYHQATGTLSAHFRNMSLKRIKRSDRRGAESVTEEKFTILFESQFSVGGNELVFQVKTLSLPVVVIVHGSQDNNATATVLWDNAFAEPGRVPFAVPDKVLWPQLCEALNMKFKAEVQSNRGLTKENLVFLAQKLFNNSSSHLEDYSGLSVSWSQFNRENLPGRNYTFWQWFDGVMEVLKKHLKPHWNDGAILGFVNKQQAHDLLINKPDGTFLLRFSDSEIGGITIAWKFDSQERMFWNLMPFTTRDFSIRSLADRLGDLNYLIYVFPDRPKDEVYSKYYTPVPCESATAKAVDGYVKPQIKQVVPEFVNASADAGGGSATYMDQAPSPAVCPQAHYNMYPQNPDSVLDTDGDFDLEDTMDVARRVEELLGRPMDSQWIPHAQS
Description: Inhibition of STAT5b DNA binding activity in IL-6 stimulated human MDA-MB-468 cells at 50 uM by transcription factor ELISA. The format is cell-based.

Data set [9] has as its target T1, Signal transducer and activator of transcription 3. Description: Inhibition of STAT3 in human MDA-MB-468 cells assessed as reduction in c-myc expression at 10 uM by Western blotting. The format is cell-based. Summed up:
as §1

Data set [10] shares this target. Description: Inhibition of STAT3 in IL-6 stimulated human MDA-MB-468 cells assessed as reduction in amplification of c-myc promoter by CHIP assay. The format is cell-based. In outline:
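Chromatin immunoprecipitation in compound-treated MDA-MB-468 breast cancer cells. STAT3 occupancy of the c-myc promoter was judged by amplification of the c-myc promoter from the immunoprecipitate.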

For data set [11], the target named is T3, Signal transducer and activator of transcription 5A (Homo sapiens) (UniProt P42229).
T3 sequence (whole entry): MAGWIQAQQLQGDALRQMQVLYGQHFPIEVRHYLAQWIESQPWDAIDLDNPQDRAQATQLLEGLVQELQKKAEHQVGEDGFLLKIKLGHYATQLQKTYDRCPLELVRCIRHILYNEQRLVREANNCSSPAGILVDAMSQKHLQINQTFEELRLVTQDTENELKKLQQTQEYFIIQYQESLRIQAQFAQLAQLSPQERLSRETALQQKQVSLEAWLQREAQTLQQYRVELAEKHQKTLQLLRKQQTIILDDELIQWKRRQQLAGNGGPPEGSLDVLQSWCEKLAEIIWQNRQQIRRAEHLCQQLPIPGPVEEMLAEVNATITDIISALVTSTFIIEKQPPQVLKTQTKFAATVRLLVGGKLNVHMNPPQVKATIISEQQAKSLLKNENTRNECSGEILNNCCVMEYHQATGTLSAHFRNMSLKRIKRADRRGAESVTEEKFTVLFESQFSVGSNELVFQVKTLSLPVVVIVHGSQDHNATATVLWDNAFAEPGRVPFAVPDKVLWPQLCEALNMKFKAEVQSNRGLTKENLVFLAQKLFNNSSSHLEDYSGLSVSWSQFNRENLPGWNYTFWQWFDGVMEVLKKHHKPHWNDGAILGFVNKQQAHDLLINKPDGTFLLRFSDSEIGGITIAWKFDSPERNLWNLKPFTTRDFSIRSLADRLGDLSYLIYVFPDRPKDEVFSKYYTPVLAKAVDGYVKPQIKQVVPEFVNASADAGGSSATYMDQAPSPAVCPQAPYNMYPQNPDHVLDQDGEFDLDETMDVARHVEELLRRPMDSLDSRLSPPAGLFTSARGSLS
The data set can be described thus: Inhibition of STAT5a DNA binding activity in IL-6 stimulated human MDA-MB-468 cells at 50 uM by transcription factor ELISA. Format: cell-based.

Data set [12] is filed under the species Mus musculus. The data set can be described thus: Toxicity in BALB/cA-v/v nude mouse assessed as increase in body weight relative to control. The following applies: in vivo. The format is organism-based. In outline:
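Human SCC-3 lymphoma cells implanted subcutaneously in nude mice. Compound given by oral gavage at 160 mg/kg once daily for 4 days. Tumour growth was assessed on day 4 against untreated controls, with significance taken at p < 0.05. Body weight and signs of toxicity were monitored over the same period.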

Structures are written as SMILES. Calls of active or inactive are those of the source. The rule behind the calls is not given here.

In the case of `O=C(Nc1nnc(-c2ccco2)o1)c1cc(-c2ccccc2)nc2ccccc12`, in the data set with MDA-MB-453, the outcome was inactive. Moreover, the inhibition result in data set [1], in [6], in [7], in data set [9] and in data set [10] was “Active” throughout. The compound also registered an inhibition in data set [2] of 99%. Further, the Activity entry in the data set filed under Mus musculus [3] and in the data set filed under Mus musculus [12] was “Non-toxic” each time. Moreover, the outcome with MDA-MB-468 was Active. Further, the concentration at 8 h in data set [4] was more than 260 µM. This compound also had a 50% inhibitory concentration (IC50) in data set [5] of 74 µM. Moreover, the inhibition result in data set [8] and in data set [11] was “inactive” in each case.

These data come from ChEMBL document CHEMBL1687687, “Identification of a New Series of STAT3 Inhibitors by Virtual Screening” (ACS Med Chem Lett, 2010).
